Reference: ChEMBL document CHEMBL1765020, “Synthesis and structure-affinity relationships of novel dibenzylideneacetone derivatives as probes for β-amyloid plaques” (J Med Chem, 2011)
Activity calls are given as the source filed them. The calls are words filed in the database; no cut-off is given here.

Columns and labels:
Mus musculus [1] = organism: Mus musculus; test: Binding affinity to amyloid beta (1 to 42) aggregate in APP/PS1 transgenic C57BL/6 mouse brain by Thioflavin S fluorescent staining assay; format: tissue-based; settings: C57BL6, tested as the 18F-labelled form
Method in brief: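 The same Tg mouse sections used for autoradiography were stained with thioflavin S to locate plaques. Fluorescence was viewed by microscope: excitation 400–440 nm, dichroic 455 nm, long-pass 470 nm.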

[2] = molecular target: Amyloid-beta precursor protein (Homo sapiens) (UniProt P05067); test: Binding affinity to amyloid beta (1 to 42) aggregate in Alzheimer disease patient brain by immunohistochemical staining using amyloid beta antibody; settings: tested as the 18F-labelled form
Method in brief: (§1)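 Plaque presence and location in the AD patient temporal-lobe sections were confirmed by immunohistochemistry with monoclonal anti-Aβ1-42 antibody BC05.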

[3] = Displacement of [125I]IMPY from amyloid beta (1 to 42) aggregate after 2 hrs by gamma counting
Method in brief: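 Competition binding in 1 mL PBS (0.2 M, pH 7.4). Aggregated Aβ1-42 fibrils (60 nM final) with [125I]IMPY and inhibitor at 10^-5 to 10^-10 M, added in ethanol. Nonspecific binding was defined with 1 μM IMPY. Incubated 2 h at 37 °C with shaking, then vacuum-filtered through glass fibre filters and the bound fraction gamma-counted. IC50 was converted to Ki by Cheng-Prusoff; triplicate, mean ± SD.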

Mus musculus [4] = organism: Mus musculus; test: Binding affinity to amyloid beta (1 to 42) aggregate in APP/PS1 transgenic C57BL/6 mouse brain after 1 hr by autoradiography; format: tissue-based; settings: C57BL6, tested as the 18F-labelled form
Method in brief: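 Paraffin brain sections from 12-month-old male C57BL6-APP/PS1 mice, with wild-type male C57BL6 controls, were deparaffinized through xylene and graded ethanol, then held 30 min in PBS (0.2 M, pH 7.4). Sections were incubated 1 h at room temperature with radiotracer (5 μCi/100 μL), washed 3 min in 40% ethanol, rinsed in water, dried and exposed to an imaging plate overnight.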

[5] = molecular target: Amyloid-beta precursor protein (Homo sapiens) (UniProt P05067); test: Binding affinity to amyloid beta (1 to 42) aggregate in cortex of Alzheimer disease patient brain by autoradiography; settings: tested as the 125I-labelled form
Method in brief: (§2)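 Human postmortem temporal-lobe paraffin sections were used: AD patient and normal control (person). They were deparaffinized (xylene, graded ethanol), held 30 min in PBS 0.2 M pH 7.4, incubated 1 h at room temperature with radiotracer (5 μCi/100 μL), washed 3 min in 40% ethanol, rinsed, dried and exposed to an imaging plate overnight.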

[6] = molecular target: Amyloid-beta precursor protein (Homo sapiens) (UniProt P05067); test: Binding affinity to amyloid beta (1 to 42) aggregate in white matter of Alzheimer disease patient brain by autoradiography; format: tissue-based; settings: tested as the 125I-labelled form; method in brief: as §2
[7] = molecular target: Amyloid-beta precursor protein (Homo sapiens) (UniProt P05067); test: Binding affinity to amyloid beta (1 to 42) aggregate in cortex of Alzheimer disease patient brain by immunohistochemical staining using amyloid beta antibody BC05; settings: tested as the 125I-labelled form; method in brief: as §1
[8] = molecular target: Amyloid-beta precursor protein (Homo sapiens) (UniProt P05067); test: Binding affinity to amyloid beta (1 to 42) aggregate in white matter of Alzheimer disease patient brain by immunohistochemical staining using amyloid beta antibody BC05; format: tissue-based; settings: tested as the 125I-labelled form; method in brief: as §1

Chain of Amyloid-beta precursor protein (Homo sapiens) (P05067 whole entry): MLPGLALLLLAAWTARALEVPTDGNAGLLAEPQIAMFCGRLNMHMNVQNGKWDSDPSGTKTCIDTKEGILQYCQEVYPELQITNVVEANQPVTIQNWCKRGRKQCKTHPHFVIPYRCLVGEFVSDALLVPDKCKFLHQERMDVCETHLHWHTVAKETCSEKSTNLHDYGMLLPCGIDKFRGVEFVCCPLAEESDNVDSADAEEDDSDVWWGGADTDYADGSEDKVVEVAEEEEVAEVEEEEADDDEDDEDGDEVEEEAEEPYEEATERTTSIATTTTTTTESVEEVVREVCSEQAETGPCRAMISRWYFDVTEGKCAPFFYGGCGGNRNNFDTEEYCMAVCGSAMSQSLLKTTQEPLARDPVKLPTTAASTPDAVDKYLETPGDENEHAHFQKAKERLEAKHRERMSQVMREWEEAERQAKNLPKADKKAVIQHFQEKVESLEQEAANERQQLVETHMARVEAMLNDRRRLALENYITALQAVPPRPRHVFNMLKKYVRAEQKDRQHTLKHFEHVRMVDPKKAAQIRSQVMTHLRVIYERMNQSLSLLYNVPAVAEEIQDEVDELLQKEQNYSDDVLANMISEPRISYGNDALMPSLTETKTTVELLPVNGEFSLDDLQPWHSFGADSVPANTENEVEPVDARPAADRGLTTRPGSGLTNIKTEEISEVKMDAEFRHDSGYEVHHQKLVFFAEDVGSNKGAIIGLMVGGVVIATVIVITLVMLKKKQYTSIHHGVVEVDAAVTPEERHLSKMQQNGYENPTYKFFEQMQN

Activity (Mus musculus [1]) | Activity [2] | Ki [3] | Activity (Mus musculus [4]) | Activity [5] | Activity [6] | Activity [7] | Activity [8] | Compound
Active | Active | 8.6 nM | Active | – | – | – | – | CNc1ccc(/C=C/C(=O)/C=C/c2ccc(OCCOCCOCCF)cc2)cc1
– | – | 2.8 nM | – | Active | Active | Active | Active | CNc1ccc(/C=C/C(=O)/C=C/c2ccc(I)cc2)cc1
